KCNK9 inh = human KCNK9 channel inhibition; 310,000 tested, 1.2% active; Q9NPC2; HEK293 KCNK9, FluxOR thallium flux fluorescence; hits give low values; B-score at 10 µM;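 active = ratio B-score over 3 SD below the library mean, with starting fluorescence within 5 SD of its mean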;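 also: negative B-score means less thallium flux so channel inhibition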
KCNK3 inh = human KCNK3 channel inhibition, primary screen | O14649 | CHO-KCNK3 thallium flux, FluxOR fluorescence; hits give low values | B-score at 10 µM | 340,000 tested, 0.84% active;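 active = B-score under library mean minus 4 SD, starting fluorescence ratio at most library mean plus 5 SD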;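 also: more negative B-score means stronger inhibition of thallium flux through KCNK3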
KCNQ1 pot = potentiates or activates the human KCNQ1 potassium channel | P51787 | CHO-K1 KCNQ1, thallium flux FluxOR fluorescence; hits give high values | B-score at 10 µM | 310,000 tested, 0.35% active | AID 2648;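 active = fluorescence ratio B-score, a plate-corrected score, at least three library SD, with initial intensity B-score within 5 SD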
Target sequence (P51787 whole entry, looked up): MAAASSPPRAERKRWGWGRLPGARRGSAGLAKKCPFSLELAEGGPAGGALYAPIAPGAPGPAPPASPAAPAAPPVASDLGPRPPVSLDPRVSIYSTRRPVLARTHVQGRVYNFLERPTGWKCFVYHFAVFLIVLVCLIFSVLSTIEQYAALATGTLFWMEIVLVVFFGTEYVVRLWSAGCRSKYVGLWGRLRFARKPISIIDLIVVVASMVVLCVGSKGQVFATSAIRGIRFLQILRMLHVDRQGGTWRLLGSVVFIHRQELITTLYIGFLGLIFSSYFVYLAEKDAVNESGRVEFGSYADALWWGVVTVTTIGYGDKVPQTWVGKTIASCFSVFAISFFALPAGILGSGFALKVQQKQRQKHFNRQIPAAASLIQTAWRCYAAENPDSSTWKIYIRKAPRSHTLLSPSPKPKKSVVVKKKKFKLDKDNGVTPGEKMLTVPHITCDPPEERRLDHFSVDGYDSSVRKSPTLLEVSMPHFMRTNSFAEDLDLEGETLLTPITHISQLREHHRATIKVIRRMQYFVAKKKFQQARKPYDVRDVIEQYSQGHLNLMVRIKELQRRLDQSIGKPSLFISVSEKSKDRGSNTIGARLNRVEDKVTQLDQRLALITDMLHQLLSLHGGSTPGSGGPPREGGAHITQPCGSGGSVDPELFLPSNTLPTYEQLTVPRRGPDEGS
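Assay system: stable KCNQ1 CHO-K1 line; medium: assay buffer, equal DMSO in all wells; timing: 90 min dye loading and 20 min compound exposure, both at room temperature; technique: kinetic FluxOR thallium fluorescence, 10-s 1-Hz baseline, 110-s post-stimulus read; read-out basis: B score of baseline-normalized fluorescence ratio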
KCNQ1 inh = blocks the human KCNQ1 potassium channel; P51787; CHO-K1 KCNQ1, FluxOR thallium flux fluorescence; hits give high values; B-score at 10 µM; 310,000 tested, 1.3% active;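 active = compounds whose thallium flux B-score, printed positive for inhibition, exceeds three library SD while starting fluorescence stays within three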;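 also: channel opened by potassium depolarization with thallium stimulus after 20 min compound exposure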
hERG rescue = shields human hERG channel from block by proarrhythmic agents; activation (rescue from dofetilide block), less the hit threshold, % at 10 µM; Q12809; CHO-hERG, FluxOR thallium flux, dofetilide IC70 present; 310,000 tested, 0.51% active; AID 1511;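 active = activation above the mean of controls blocked by dofetilide plus 5 SD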;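 also: thallium influx through hERG after potassium depolarization seen as dye fluorescence rise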
KCNK9 block conf = human KCNK9 inhibitor confirmation | shares compounds with KCNK9 inh | HEK293 KCNK9 cells, FluxOR thallium flux fluorescence | inhibition, % at 10 µM | 4,900 tested, 43% active | AID 492992;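 active = thallium signal inhibited by more than 5 SD of the compound-free buffer control wells, on both duplicate plates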
Kir2-1 spec = selectivity of KCNK9 modulators against mouse Kir2.1; shares compounds with KCNK9 inh; Kir2.1 cells, FluxOR thallium flux fluorescence; inhibition, % at 10 µM; 4,900 tested, 4% active;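 active = thallium signal drop more than 5 SD beyond the mean of the no-compound control wells, seen in both duplicate plates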;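 also: signal is fluorescence rise after thallium addition divided by baseline fluorescence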
KCNK9 uninduced = non-induced cell nonspecific activity of KCNK9 modulators. inhibition, % at 10 µM. 4,900 tested, 40% active. non-induced KCNK9-HEK293, FluxOR thallium flux. shares compounds with KCNK9 inh. AID 492997;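 active = thallium signal drop beyond 5 SD of the untreated control mean, on both duplicate plates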
Numbers stand for hits; - = inactive; . = no result shown. In the library only some 3.1% were active in any assay of this set; here they are far more common.

SMILES	KCNK9 inh	KCNK3 inh	KCNQ1 pot	KCNQ1 inh	hERG rescue	KCNK9 block conf	Kir2-1 spec	KCNK9 uninduced
O=C1CC(N2CCN(S(=O)(=O)c3ccccc3F)CC2)C(=O)N1c1ccccc1F (stereo unspecified)	.	-	.	.	.	.	.	.
CC1CCCCN1C(=O)COC(=O)C1CCN(S(=O)(=O)c2c(Cl)cccc2Cl)CC1 (stereo unspecified)	-	-	-	-	-	.	.	.
COc1ccc(Cl)cc1NC(=O)c1cccc([N+](=O)[O-])c1O	.	-	.	.	.	.	.	.
CN1CCN(C(=O)CCCN2C(=O)/C(=C/c3cccc(Br)c3)SC2=S)CC1	-	-	-	-	-	-	-	-
Cc1[nH]c2ccc(C(=O)N3CCN(c4ccc(F)cc4)CC3)cc2c1C	-	-	-	-	-	.	.	.
CCOC(=O)Nc1ccc2c(c1)N(C(=O)CN1CCN(CCO)CC1)c1ccccc1CC2	-	-	-	-	-	.	.	.
COc1ccc(-c2noc(C3CCCN(S(=O)(=O)c4cccc(Cl)c4C)C3)n2)cc1OC (stereo unspecified)	-12	-	-	-	-	34%	-	-
Cc1ccc([N+](=O)[O-])cc1N=C(c1cccc(Br)c1)N1CCOCC1	-20	-12	-	-	-	57%	-	33%
C=C(C)C1CC=C(CN2CCN(Cc3ccccc3)CC2)CC1 (stereo unspecified)	-	-	-	-	-	-	-	-
CCOc1ccc(S(=O)(=O)N2CCCC(C(=O)NCc3ccncc3)C2)cc1Cl (stereo unspecified)	-	-	-	-	-	.	.	.
COc1ccc(CC(=O)NNC(=O)c2ccc(NC(C)=O)cc2)cc1	-	-	-	-	-	.	.	.
Cc1cccc(C(=O)O/N=C/c2c(Cl)n(C)c3ccccc23)c1	-12	-	-	-	-	48%	-	34%
COc1ccccc1NC(=O)CSc1nnc(CC(=O)Nc2ccccc2F)n1C	-	-	-	-	-	.	.	.
O=C(NCCNCCO)C1(C(F)(F)F)C/C(=C\Cc2ccccc2)CCCO1 (stereo unspecified)	-	-	-	-	-	.	.	.
CCOC(=O)C1CCN(C(=O)COC(=O)CNS(=O)(=O)c2ccc(SC)c([N+](=O)[O-])c2)CC1	.	-	.	.	.	.	.	.
O=[N+]([O-])c1ccc(C2CCCC/C2=N/OCc2ccc(F)cc2)c([N+](=O)[O-])c1 (stereo unspecified)	-8.2	-	-	-	-	76%	-	32%
COc1ccc(OCCOC(=O)CNC(=O)c2cccc(C)c2)cc1	-	-	-	-	-	.	.	.
COc1cccc(C(=O)CC(=O)C(=O)Nc2cc(OC)ccc2OC)c1	-	-	-	-	-	.	.	.
CCOC(=O)c1c(-c2ccccc2)csc1NC(=O)c1nn(CC)cc1Br	-	-	-	-	-	.	.	.
Cc1ccc(C(=O)OCC(=O)Nc2cc(S(C)(=O)=O)ccc2Cl)cc1S(=O)(=O)N1CCCCC1	-	-	-	-	-	.	.	.
Cc1ccc(-c2nc3cnccn3c2Nc2ccc3c(c2)OCO3)cc1	-8.6	-	-	-	-	44%	-	-
S=C(Nc1ccc(Cl)cc1)NC1CC2CCCC(C1)N2C1CC1 (stereo unspecified)	-	-	-	-	-	.	.	.
Cc1onc(-c2c(F)cccc2Cl)c1C(=O)OCC(=O)NC(c1ccccc1)c1ccccc1	-8.3	-	-	-	-	25%	-	29%
CCOc1ccc(/C=C/C(O)=C2/C(=O)NC3(C)CC2c2ccccc2O3)cc1OC (stereo unspecified)	-	-	-	-	-	.	.	.
O=C(O)c1ccc(Cn2cnc3c(=O)[nH]cnc32)cc1	.	-	.	.	.	.	.	.
SMILES	KCNK9 inh	KCNK3 inh	KCNQ1 pot	KCNQ1 inh	hERG rescue	KCNK9 block conf	Kir2-1 spec	KCNK9 uninduced
CCCCc1cc(O)c(CCCC)c(O)c1	-12	-	-	-	-	64%	-	36%
CC(=O)N1c2c(ccc3ccccc23)C(C)CC12CCCCC2 (stereo unspecified)	-14	-	-	-	-	49%	-	47%
CCN(C[C@H]1N[C@@](C)(C(=O)OC)[C@H]2C(=O)N(C)C(=O)[C@@H]12)S(=O)(=O)c1ccc(OC)cc1	.	-	.	.	.	.	.	.
CC12CCC(=O)N1C(C(=O)N1CCN(c3ccc([N+](=O)[O-])cc3)CC1)CS2 (stereo unspecified)	.	-	.	.	.	.	.	.
CCCOP(=O)(c1ccccc1)c1ccccc1	-	-	-	-	-	.	.	.
CN(C)S(=O)(=O)c1ccc(C(=O)Nc2nnc(-c3ccc4c(c3)CCCC4)o2)cc1	-	-	-	-	-	-	-	-
COc1cccc(OCC(=O)NCC2CCCO2)c1 (stereo unspecified)	.	-	.	.	.	.	.	.
Cc1c(CCOC(=O)C23CC4CC(CC(C)(C4)C2)C3)sc[n+]1CC(=O)c1ccccc1	-	-	-	-	-	.	.	.
CSc1ncccc1C(=O)OCC(=O)NC1CCCCC1	.	-	.	.	.	.	.	.
CCCCC/C=N/NC(=O)c1[nH]c2ccc([N+](=O)[O-])cc2c1C	-	-	-	-	-	.	.	.
Oc1ccccc1C=Nc1ccccc1-c1nc2ccccc2[nH]1	-	-	-	-	-	.	.	.
CSc1ccccc1NC(=O)COC(=O)Cc1ccsc1	.	-	.	.	.	.	.	.
C=CC(C)(C)c1c2occc2c(O)c2ccc(=O)oc12	.	-	.	.	.	.	.	.
COC(=O)C1CCCCN1C(=O)c1cc(COc2cccc3cccnc23)on1 (stereo unspecified)	-	-	-	-	-	.	.	.
O=C(CSc1nc2ccccc2n1Cc1ccccc1)N/N=C/c1ccco1	-	-	-	-	-	.	.	.
c1ccc(C(c2ccccc2)N2CCN(Cc3nnnn3C3CCCC3)CC2)cc1	-9	-	-	-	-	41%	-	-
O=c1[nH]cc(COCC(F)CCl)c(=O)[nH]1 (stereo unspecified)	-	-	-	-	-	.	.	.
C/C(CCc1ccccc1)=N\NC(=S)NCCc1ccccc1	-	-	-	-	-	.	.	.
COC(=O)c1cn(CCOc2ccccc2F)c2ccccc12	-11.1	-	-	-	-	45.0%	-	43.5%
N#C/C(=C\c1c(Cl)cccc1Cl)c1nc2ccccc2o1	-	-	-	-	-	-	-	-
O=C1CC(N2CCN(C3CC(=O)N(CCc4ccccc4)C3=O)CC2)C(=O)N1CCc1ccccc1 (stereo unspecified)	-	-	-	-	-	.	.	.
CCOC(=O)C1(CCOc2ccccc2)CCN(Cc2cc(OC)ccc2OC)CC1	-	-	-	-	-	-	-	-
Brc1ccc(CSc2nnc(-c3ccccn3)n2Cc2ccco2)cc1	-16.3	-	-	-	-	43.5%	-	41.0%
O=C(C[C@@H]1C/C=C\CCC(=O)O[C@H](c2ccccc2)CNC1=O)N[C@H](CO)Cc1ccccc1	.	-	.	.	.	.	.	.

Screening data as filed in PubChem BioAssay.
